# Calls of active or inactive are those of the source. The calls are words filed in the database; no cut-off is given here.
# What was measured:
# [1] = (§1) Cytotoxicity against human HCT116 cells assessed as reduction in cell viability after 48 hrs by MTT assay; format: functional, cell-based; settings: HCT-116, 48 h
# In short: (§2)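 MTT viability assay over a compound concentration series in colorectal carcinoma cells; IC50 taken from dose–response curves. Mean ± SD of three separate experiments.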
# [2] = test system: HCT-116; test: as §1; format: functional, cell-based; in short: as §2
# [3] = (§3) Cytotoxicity against human HT-29 cells assessed as reduction in cell viability after 48 hrs by MTT assay; format: functional, cell-based; settings: HT-29, 48 h; in short: as §2
# [4] = test system: HT-29; test: as §3; format: functional, cell-based; in short: as §2
# [5] = test system: HCT-116; test: Antiproliferative activity against human HCT116 cells at 2.5 ug/ml by light microscopic method; format: functional, cell-based
# In short: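 HCT-116 cells grown at relatively high density, untreated or compound-treated, then viewed by light microscopy at 10× magnification.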
# [6] = test system: Mus musculus; test: Toxicity in BALB/c mouse xenografted with human HCT116 cells assessed as change in body weight at 20 mg/kg, ip administered every other day for 14 days; format: organism-based, HCT-116; settings: in vivo, 336 h
# [7] = test system: HCT-116; test: Induction of apoptosis in human HCT116 cells assessed as late apoptotic cells at 0.5 ug/ml after 48 hrs by Annexin V-FITC/propidium iodide staining based flow cytometry (reference value: 3.6%); format: functional
# [8] = test system: HCT-116; test: Induction of apoptosis in human HCT116 cells assessed as early apoptotic cells at 0.5 ug/ml after 48 hrs by Annexin V-FITC/propidium iodide staining based flow cytometry (reference value: 3.7%); format: functional
# [9] = test system: HCT-116; test: Induction of apoptosis in human HCT116 cells assessed as necrotic cells at 0.5 ug/ml after 48 hrs by Annexin V-FITC/propidium iodide staining based flow cytometry (reference value: 1.3%); format: functional
# [10] = test system: HCT-116; test: Induction of apoptosis in human HCT116 cells assessed as early apoptotic cells at 1 ug/ml after 48 hrs by Annexin V-FITC/propidium iodide staining based flow cytometry (reference value: 3.7%); format: functional
# [11] = test system: HCT-116; test: Induction of apoptosis in human HCT116 cells assessed as late apoptotic cells at 1 ug/ml after 48 hrs by Annexin V-FITC/propidium iodide staining based flow cytometry (reference value: 3.6%); format: functional
# [12] = test system: HCT-116; test: Induction of apoptosis in human HCT116 cells assessed as necrotic cells at 1 ug/ml after 48 hrs by Annexin V-FITC/propidium iodide staining based flow cytometry (reference value: 1.3%); format: functional
# [13] = test system: HCT-116; test: Induction of apoptosis in human HCT116 cells assessed as early apoptotic cells at 2 ug/ml after 48 hrs by Annexin V-FITC/propidium iodide staining based flow cytometry (reference value: 3.7%); format: functional
# [14] = test system: HCT-116; test: Induction of apoptosis in human HCT116 cells assessed as late apoptotic cells at 2 ug/ml after 48 hrs by Annexin V-FITC/propidium iodide staining based flow cytometry (reference value: 3.6%); format: functional
# [15] = test system: HCT-116; test: Induction of apoptosis in human HCT116 cells assessed as necrotic cells at 2 ug/ml after 48 hrs by Annexin V-FITC/propidium iodide staining based flow cytometry (reference value: 1.3%); format: functional
# [16] = test system: HCT-116; test: Induction of apoptosis in human HCT116 cells assessed as early apoptotic cells at 5 ug/ml after 48 hrs by Annexin V-FITC/propidium iodide staining based flow cytometry (reference value: 3.7%); format: functional
# [17] = test system: HCT-116; test: Induction of apoptosis in human HCT116 cells assessed as late apoptotic cells at 5 ug/ml after 48 hrs by Annexin V-FITC/propidium iodide staining based flow cytometry (reference value: 3.6%); format: functional
# [18] = test system: HCT-116; test: Induction of apoptosis in human HCT116 cells assessed as necrotic cells at 5 ug/ml after 48 hrs by Annexin V-FITC/propidium iodide staining based flow cytometry (reference value: 1.3%); format: functional
# [19] = test system: HCT-116; test: Induction of apoptosis in human HCT116 cells assessed as early apoptotic cells at 10 ug/ml after 48 hrs by Annexin V-FITC/propidium iodide staining based flow cytometry (reference value: 3.7%); format: functional
# [20] = test system: HCT-116; test: Induction of apoptosis in human HCT116 cells assessed as late apoptotic cells at 10 ug/ml after 48 hrs by Annexin V-FITC/propidium iodide staining based flow cytometry (reference value: 3.6%); format: functional
# [21] = test system: HCT-116; test: Induction of apoptosis in human HCT116 cells assessed as necrotic cells at 10 ug/ml after 48 hrs by Annexin V-FITC/propidium iodide staining based flow cytometry (reference value: 1.3%); format: functional
# [22] = test system: HCT-116; test: Induction of apoptosis in human HCT116 cells after 48 hrs by Annexin V-FITC/propidium iodide staining based flow cytometry; format: functional, cell-based
# [23] = test system: HCT-116; test: Induction of apoptosis in human HCT116 cells cytoplasmic extract assessed as increase in cleaved caspase-3 expression at 0.3125 to 2.5 ug/ml after 48 hrs by Western blot method; format: functional, cell-based
# In short: (§4)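 HCT-116 cells treated at 0–2.5 μg/mL, then split into cytoplasmic and nuclear extracts for Western blotting. The cytoplasmic fraction was probed for cleaved PARP, cleaved caspase-3, phospho-ERK and survivin, with α-tubulin as loading control. The nuclear fraction was probed for HDAC1, with histone H3 as loading control.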
# [24] = test system: HCT-116; test: Induction of apoptosis in human HCT116 cells cytoplasmic extract assessed as increase in cleaved PARP expression at 0.3125 to 2.5 ug/ml after 48 hrs by Western blot method; format: functional, cell-based; in short: as §4
# [25] = test system: HCT-116; test: Induction of apoptosis in human HCT116 cells cytoplasmic extract assessed as decrease in survivin expression at 0.3125 to 2.5 ug/ml after 48 hrs by Western blot method; format: functional, cell-based; in short: as §4
# [26] = test system: HCT-116; test: Increase in ERK phosphorylation in human HCT116 cells cytoplasmic extract at 0.3125 to 2.5 ug/ml after 48 hrs by Western blot method; format: cell-based; in short: as §4
# [27] = Downregulation of HDAC1 expression in human HCT116 cells nuclear extract at >0.625 ug/ml after 48 hrs by Western blot method; format: functional, cell-based; settings: HCT-116; in short: as §4
# [28] = test system: HCT-116; test: Antitumor activity against human HCT116 cells xenografted in BALB/c nude mouse assessed as inhibition of tumor volume at 20 mg/kg, ip administered every other day for 14 days; format: functional, organism-based
# In short: (§5)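 HCT-116 cells implanted subcutaneously in the flanks of nude mice. Compound given intraperitoneally at 20 mg/kg every other day for 14 days; controls got vehicle. Tumour volume measured per animal at set time points, and tumours excised at study end; mean ± SD, n = 10 per group.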
# [29] = test system: HCT-116; test: Antitumor activity against human HCT116 cells xenografted in BALB/c nude mouse assessed as inhibition of tumor weight at 20 mg/kg, ip administered every other day for 14 days; format: functional, organism-based; in short: as §5
smiles,measurement,setting,value
C=C1C(=O)[C@@]23[C@H](O)C[C@@H]4C(C)(C)CCC[C@@]4(COC(C)=O)[C@@H]2[C@@H](O)C[C@@H]1[C@H]3O [FLEXICANLIN A],IC50,[1],7.3 µM
same,Activity,[2],Dose-dependent effect
same,IC50,[3],10.5 µM
same,Activity,[4],Dose-dependent effect
same,Activity,[5],Active
same,Activity,[6],Non-Toxic
C=C1C(=O)[C@]23[C@H](O)C[C@@H]4C(C)(C)CCC[C@]45CO[C@](O)(C[C@@H]1[C@H]2O)[C@@H]53 [PSEUDOIRRORATIN A],IC50,[1],4.9 µM
same,Activity,[2],Dose-dependent effect
same,Activity,[7],5.3%
same,IC50,[3],5.9 µM
same,Activity,[4],Dose-dependent effect
same,Activity,[5],Active
same,Activity,[8],8.5%
same,Activity,[9],3.1%
same,Activity,[10],10%
same,Activity,[11],17%
same,Activity,[12],11.1%
same,Activity,[13],18.3%
same,Activity,[14],27.8%
same,Activity,[15],14.7%
same,Activity,[16],26.2%
same,Activity,[17],24.7%
same,Activity,[18],21.1%
same,Activity,[19],33.9%
same,Activity,[20],30.2%
same,Activity,[21],13.8%
same,Activity,[22],Dose-dependent effect
same,Activity,[23],Active
same,Activity,[24],Active
same,Activity,[25],Active
same,Activity,[26],Active
same,Activity,[27],Active
same,Activity,[28],Active
same,Activity,[29],Active
same,Activity,[6],Non-Toxic

# From ChEMBL document CHEMBL3877339, “Efficient Semisynthesis of (-)-Pseudoirroratin A from (-)-Flexicaulin A and Assessment of Their Antitumor Activities” (ACS Med Chem Lett, 2017)
